Test results published in ChEMBL document CHEMBL1131235, “(R)-(+)-2-[[[3-(Morpholinomethyl)-2H-chromen-8-yl]oxy]methyl] morpholine methanesulfonate: a new selective rat 5-hydroxytryptamine1B receptor antagonist” (J Med Chem, 1998).

Key:
[1] = biological target: 5-hydroxytryptamine receptor 1B (Rattus norvegicus, UniProt P28564); assay: Binding affinity against 5-hydroxytryptamine 1B receptor in membranes of Rat cerebral cortex; format: tissue-based
Summary of the method: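 Rat cerebral cortical membranes labelled with [125I]iodocyanopindolol in the presence of 60 μM isoproterenol to block β-adrenoceptor binding. Nonspecific binding was defined with 10 μM 5-HT.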

[2] = test system: Rattus norvegicus; assay: Effect on the wet dog shake response(WDS) in rats after 8 determinations at a dose of 1 mg/kg, sc pretreated with saline; conditions: route subcutaneous
[3] = test system: Rattus norvegicus; assay: Effect on the wet dog shake response(WDS) in rats after 8 determinations at a dose of 1 mg/kg, sc pretreated with 200 mg/kg ip of pCPA.

Sequence of 5-hydroxytryptamine receptor 1B (P28564 whole entry): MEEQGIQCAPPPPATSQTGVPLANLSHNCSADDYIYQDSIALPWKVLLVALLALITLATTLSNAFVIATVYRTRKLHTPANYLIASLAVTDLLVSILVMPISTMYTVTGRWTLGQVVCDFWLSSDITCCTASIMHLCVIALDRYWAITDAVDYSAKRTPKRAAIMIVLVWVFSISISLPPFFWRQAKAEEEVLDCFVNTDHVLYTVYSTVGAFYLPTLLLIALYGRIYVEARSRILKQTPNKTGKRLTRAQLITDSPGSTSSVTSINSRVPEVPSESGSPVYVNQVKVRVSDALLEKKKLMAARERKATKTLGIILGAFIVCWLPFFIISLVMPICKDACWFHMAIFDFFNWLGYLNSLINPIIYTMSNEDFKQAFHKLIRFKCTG

| Compound | Ki [1] | No. of WDS/60 min [2] | No. of WDS/60 min [3] |
| --- | --- | --- | --- |
| N#CC1=Cc2cccc(OCC3CNCCO3)c2CC1 (racemic) | 445 nM |  |  |
| C1=C(CN2CCOCC2)COc2c1cccc2OCC1CNCCO1 (racemic) | 60 nM |  |  |
| c1ccc2nc(N3CCNCC3)ccc2c1 [QUIPAZINE] |  | 36 | 30 |
| O=C(C1=Cc2cccc(OCC3CNCCO3)c2OC1)N1CCOCC1 (stereo not drawn) | 240 nM |  |  |

Further lines, with some results ahead:

| Ki [1] | Compound | No. of WDS/60 min [2] | No. of WDS/60 min [3] |
| --- | --- | --- | --- |
| 1400 nM | N#CC1=Cc2cccc(OCC3CCCNC3)c2OC1 (racemic) |  |  |
| 3600 nM | CN1CCOC(COc2cccc3c2OCC(C#N)=C3)C1 (racemic) |  |  |
| 250 nM | N#CC1=Cc2cccc(OCC3CNCCO3)c2OC1 (racemic) |  |  |
